From PubChem BioAssay
Compounds with a hit are over-represented: about 2.3% of the library has one in this group of screens.
PDI turbidity = inhibitors of human protein disulfide isomerase; P07237; PDI insulin aggregation turbidity, A650, 90 min; inhibition, % at 10 µM; actives 0.052% (n = 350,000); AID 588391;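 active = mean inhibition across replicates of 30% or more, whatever share of single replicates reach that level; inconclusive = mean inhibition below 30% while every single replicate reaches 30%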
Target sequence (P07237 whole entry, looked up): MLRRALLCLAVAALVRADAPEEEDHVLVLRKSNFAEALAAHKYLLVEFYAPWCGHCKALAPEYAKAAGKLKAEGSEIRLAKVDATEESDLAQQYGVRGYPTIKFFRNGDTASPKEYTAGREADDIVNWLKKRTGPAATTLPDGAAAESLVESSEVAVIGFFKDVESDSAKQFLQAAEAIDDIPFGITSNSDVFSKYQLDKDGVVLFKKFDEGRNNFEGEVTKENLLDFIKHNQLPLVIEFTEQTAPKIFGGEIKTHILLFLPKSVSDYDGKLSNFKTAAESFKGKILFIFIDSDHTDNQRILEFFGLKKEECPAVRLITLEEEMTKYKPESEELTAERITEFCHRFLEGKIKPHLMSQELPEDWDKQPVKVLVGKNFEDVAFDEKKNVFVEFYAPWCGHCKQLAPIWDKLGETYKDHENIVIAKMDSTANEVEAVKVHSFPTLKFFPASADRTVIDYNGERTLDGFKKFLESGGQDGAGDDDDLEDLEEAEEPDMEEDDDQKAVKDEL
F508del corr = CFTR F508del correction in bronchial cells; CFBE cells, YFP halide quenching; stimulated with forskolin plus potentiator P3; % fluorescence drop versus neutral controls; activity (quench increase), % at 7.58 µM; actives 0.36% (n = 350,000); AID 720511;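 active = mean added fluorescence quench of at least 8% versus neutral control, with both replicates also reaching 8%; inconclusive = only one of the mean or replicate conditions met; inactive = mean below 8% and not both replicates reaching 8%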;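 also: cells transiently co-express mutant CFTR-F508del with the halide-sensitive YFP; corrector assay measuring rescue of mutant channel to the surface after 24 h compound exposure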
C2C12 statin = protects C2C12 myotubes from simvastatin toxicity. ATP luminescence, 48 h; scaled: DMSO 0, geranylgeraniol control 100. rescue of ATP level, % at 7.49 µM. actives 0.78% (n = 330,000). AID 602340;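 active = mean ATP rescue above about 67%, or every replicate alone reaching that limit, limit read from the data, passing the limit was not always enough; inconclusive = no clear call, values can overlap the other calls; inactive = mean under the limit and some replicate under it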;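 also: myotubes were challenged with 10 µM simvastatin during compound exposure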
Cneo AK release = Cryptococcus neoformans lysis via adenylate kinase release. lysis activity, % at 15 µM. AID 651654. C. neoformans lysis, adenylate kinase release luminescence, 4 h; normalised: neutral wells 0, clomiphene wells 100. actives 0.2% (n = 360,000);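 active = mean lysis activity across replicates of at least 80%, whatever share of replicates individually reach that level; inactive = mean lysis activity below 80%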
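Assay system: log-phase C. neoformans yeast / Quantity: yeast cell density of 5 × 10^6 cells/mL / Medium: fresh YPD growth medium / Compound: single dose / Timing: static 4 h at 37 °C with compound, 1 h detection / Measured by: adenylate kinase release luminescence / Read-out: lysis from increased AK signal / Benchmarks: Clomiphene as positive lysis control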
DENV2 CPE rescue = protects cells from dengue virus 2 cytopathic effect. DENV2-infected cells, cytopathic effect rescue, plate reader. actives 1.7% (n = 350,000). CPE inhibition, % at 9.99 µM; in the data active = CPE inhibition above about 20%, passing the limit was not always enough; inconclusive = no clear call, values can overlap the other calls; tested in BHK-21 cells;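 also: 0% = median of neutral control wells and 100% = median of positive control wells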
ERp5 block = inhibitors of human ERp5. Q15084. ERp5 insulin aggregation, absorbance 650 nm, 90 min. inhibition, % at 9.99 µM. actives 0.05% (n = 350,000). AID 651711;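 active = mean replicate inhibition above about 25%, with every replicate also reaching it, limit read from the data, passing the limit was not always enough; inconclusive = only one of those two criteria met; inactive = neither criterion met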
Active calls of the source: *; ? = inconclusive; · = no result shown.

SMILES	PDI turbidity	F508del corr	C2C12 statin	Cneo AK release	DENV2 CPE rescue	ERp5 block
COc1cccc(Nc2nnc(SCc3cc([N+](=O)[O-])cc4c3OCOC4)s2)c1	-8.2	·	·	·	·	·
C[C@@H]1CN([C@@H](C)CO)C(=O)c2cccc(N(C)C)c2O[C@H]1CN(C)C(=O)Nc1cccc2ccccc12	·	0.0	1.2	0.1	2.0	3.3
O=C(N/N=C/c1cccs1)c1cccc(NC(=O)c2ccccc2Cl)c1	7.4	9.5*	·	·	2.3	0.1
COCC(=O)N1[C@H](CO)[C@@H]2c3ccccc3N(C(=O)c3cccc(OC)c3)C[C@@H]21	·	-0.6	0.9	-4.1	-1.5	-5.5
CN1C(=O)c2cccc3c(Cl)ccc(c23)C1=O	-0.1	·	3.0	1.2	·	·
C[C@@H]1CN([C@H](C)CO)C(=O)Cc2cc(NC(=O)Cc3cn(C)c4ccccc34)ccc2O[C@@H]1CN(C)C(=O)Nc1cccc2ccccc12	·	0.5	43.4	-2.3	45.0*	-0.4
CC(C)N=Cc1c(O)[nH]c2ccccc12	-12.6	·	82.9*	-1.0	·	·
O=C(C1CCCCC1)N1CC2(C1)[C@@H](c1ccccc1)[C@@H](CO)N2Cc1cncnc1	·	3.3	·	·	10.6	0.8
Cn1cnc(S(=O)(=O)N[C@H]2C=C[C@H](CC(=O)Nc3ccc(-c4ccccc4)cc3)O[C@H]2CO)c1	·	0.2	-2.8	0.0	0.5	4.7
C[C@@H]1CN([C@@H](C)CO)C(=O)c2cc(Br)cnc2O[C@H]1CN(C)Cc1ccccc1	·	2.7	-12.1	4.3	1.5	-8.5
Cc1ccc(CNC(=O)Cn2cccc2C(=O)c2ccccc2)cc1	3.7	·	108.6*	2.6	·	·
O=C(c1cnc2n(c1=O)CCS2)N1CCN(C(c2ccccc2)c2ccc(Cl)cc2)CC1 (stereo not drawn)	·	·	75.7*	-6.2	·	·
C[C@@H]1CN([C@H](C)CO)C(=O)c2cccc(NS(=O)(=O)c3ccc(Cl)cc3)c2O[C@@H]1CN(C)Cc1ccc(C(F)(F)F)cc1	·	-1.9	26.0	15.0	-5.3	28.1*
COc1ccc(-c2ccc3n(c2=O)C[C@@H]2[C@@H](CO)[C@H](C(=O)N(C)C)N(CC4CCOCC4)[C@H]32)cc1	·	0.1	11.1	3.2	-6.4	6.8
COCCNC(=O)C1CCC(CNS(=O)(=O)c2ccccc2)CC1 (stereo not drawn)	9.2	-1.8	1.1	-1.8	-6.7	0.1
CCCCOCCCNC(=O)C[C@@H]1C[C@@]2(C(=O)OCC)CCCC=C2N(CCc2ccc(OC)c(OC)c2)C1=O	·	-0.9	·	·	27.6*	0.7
Cc1noc(C)c1NC(=O)Nc1ccc2c(c1)CC(=O)N([C@H](C)CO)C[C@@H](C)[C@H](CN(C)C(=O)Nc1ccccc1)O2	·	-2.2	-8.9	4.2	6.3	-0.8
C/C=C/c1ccc([C@H]2[C@@H](CO)N(CCC(F)(F)F)C23CN(C(=O)CC2CC2)C3)cc1	·	1.9	·	·	65.1*	2.7
C[C@H]1CCCCO[C@H](CN(C)Cc2ccc(Cl)c(Cl)c2)[C@@H](C)CN([C@@H](C)CO)C(=O)c2cc(NS(=O)(=O)c3ccccc3)ccc2O1	·	0.3	·	·	-12.8	4.9
COc1ccc(-c2csc(C(NC(C)=O)c3cccc(OC)c3)n2)cc1 (stereo not drawn)	-4.8	-1.2	43.8	-0.3	9.3	2.6
CCC(C)Sc1nc2c(c(=O)[nH]c(=O)n2C)n1Cc1ccc(Cl)cc1 (stereo not drawn)	-2.6	·	130.2*	-3.6	·	·
COc1cccc(S(=O)(=O)N(C)C[C@@H]2Oc3cc(C4=CCCC4)ccc3S(=O)(=O)N([C@H](C)CO)C[C@H]2C)c1	·	10.7*	-160.8	1.5	55.1*	0.5
CCCC1NC(=O)c2cc3ccccc3cc2-n2c1nc1ccc(F)cc1c2=O (stereo not drawn)	5.1	1.8	-0.1	0.2	67.2*	-0.2
O=C(C1CC1)N1C[C@H]2[C@@H](c3ccccc31)[C@@H](CO)N2Cc1ccccc1Cl	·	-2.5	23.3	-1.8	18.4	-0.1
CCC(=O)N1CC2(C1)[C@H](c1ccccc1)[C@H](CO)N2Cc1cc(F)ccc1F	·	2.6	·	·	-21.0	0.6
SMILES	PDI turbidity	F508del corr	C2C12 statin	Cneo AK release	DENV2 CPE rescue	ERp5 block
Cc1ccc(NC(=O)CN2C(=O)COc3ccc(C)cc32)nc1	-2.0	·	81.1*	-2.3	·	·
C[C@@H]1CN([C@H](C)CO)C(=O)c2cc(NC(=O)CCCN(C)C)ccc2O[C@@H](C)CCCCO[C@H]1CN(C)S(=O)(=O)c1cccs1	·	-0.7	·	·	34.3*	-2.1
COc1cc(OC)c2c(-c3cccc(-c4ccc(OC)c(F)c4)c3)cc(=O)oc2c1	-10.5	8.5*	-20.4	-0.3	-2.1	-5.5
COc1ccc2c3c(n(C)c2c1)[C@H](CO)N(C(=O)Cc1ccccc1)CC31CCN(C(C)=O)CC1	·	-1.3	·	·	-3.0	·
C[C@@H]1CN([C@H](C)CO)C(=O)c2cc(-c3cccc(C#N)c3)cnc2O[C@H]1CN(C)Cc1cncnc1	·	2.0	-8.0	-0.9	3.7	75.3*
CN(CC(=O)NCc1ccco1)CC(=O)Nc1ccc(F)c(F)c1F	8.1	2.0	109.0*	1.6	11.9	-1.9
C[C@@H]1CN([C@@H](C)CO)C(=O)c2cc(NC(=O)Nc3cccc4ccccc34)ccc2O[C@@H](C)CCCCO[C@H]1CN(C)CC1CCCCC1	·	0.1	·	-1.6	28.2*	-3.5
CCC(=O)Nc1ccc2c(c1)OC[C@@H](C)N(C(=O)CN1CCOCC1)C[C@H](C)[C@@H](OC)CN(C)C2=O	·	·	-16.7	-3.1	11.6	0.8
CN(C)CC#Cc1ccc([C@H]2[C@H](CO)N3CCCCN(C(=O)Nc4cc(F)ccc4F)C[C@@H]23)cc1	·	4.5	·	-4.3	31.6*	-0.3
CN(C)C(=O)c1ccc(-c2ccc3c(c2)[C@H]2[C@H](CCN2Cc2cncnc2)[C@H](CO)N3)cc1	·	2.8	19.3	-1.1	-8.4	·
O=C(NCC[C@H]1CC[C@@H](NC(=O)C2CCC2)[C@H](CO)O1)c1ccc(F)cc1	·	0.1	-3.6	-0.4	0.4	-6.1
Cc1ccc2[nH]cc(CCNC(=O)CN3C(=O)c4ccccc4C3=O)c2c1	-0.6	-4.8	2.7	·	-6.5	-3.8
CCOP(=O)(OCC)c1ccc2c(c1)C(=O)c1ccccc1CC2	-2.0	-2.6	25.4	-1.3	45.9*	-3.5
c1ccc2c(c1)CCCC2C1=NCCN1 (stereo not drawn)	-1.4	2.5	8.8	-1.3	-2.5	0.4
COc1ccccc1NC(=O)N1C[C@@H]2[C@H](c3ccccc31)[C@@H](CO)N2CC1CCCC1	·	-0.2	-10.7	-1.0	-7.8	-3.5
C[C@@H]1CCCCO[C@H](CN(C)S(=O)(=O)c2ccccc2)[C@@H](C)CN([C@H](C)CO)C(=O)c2cc(NC(=O)CCCCCC(=O)Nc3ccccc3N)ccc2O1	·	2.4	·	·	-6.6	5.7
COc1ccc2c3c([nH]c2c1)[C@H](CO)N(S(C)(=O)=O)CC31CCN(CC2CCCCC2)CC1	·	-0.3	·	·	-2.3	-13.8
CCCC(NC(=O)C(C)Sc1nnnn1C1CC1)c1ccccc1 (stereo not drawn)	-6.2	-3.9	0.6	0.8	90.3*	-0.6
